Sampled rows, rich in hits. Any-hit rate of the full collection: about 0.74%.
Diaph inh CS – diaphorase inhibition or chemical oxidation counter-screen | inhibition, % at 20 µM | 0.69% of 190,000 active | diaphorase resazurin-to-resorufin fluorescence, NADH, 16 min; bacterial (C. kluyveri) enzyme, not human;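 active = primary screen inhibition at 20 µM above a set limit, cut at about 50% in these data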;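 also: plate controls were DMSO with full reaction for no effect and wells lacking NADH for full effect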
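Assay system – diaphorase enzyme from Clostridium kluyveri · Amount – diaphorase 0.14 U/mL (working solution) · Times – reaction incubation of 16 min at room temperature · Controls – No-NADH positive control and DMSO neutral control · Signal – resorufin fluorescence 544/590 nm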
Arbovirus anti – antivirals against arbovirus infection; arbovirus infection cell-based antiviral screen; 0.37% of 200,000 active; inhibition, % at 10 µM; AID 1251; in the data active = inhibition above about 30%
HKDC1 inhibitor – blocks human hexokinase HKDC1 activity; 0.16% of 340,000 active; recombinant HKDC1, G6PDH/diaphorase resazurin coupled fluorescence; inhibition, % at 20 µM; AID 493160;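 active = inhibition above about 35% when tested at 20 µM, limit read from the data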;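 also: plate controls were DMSO wells with enzyme for no effect and DMSO wells lacking enzyme for full effect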
Target sequence (Q2TB90 whole entry, looked up): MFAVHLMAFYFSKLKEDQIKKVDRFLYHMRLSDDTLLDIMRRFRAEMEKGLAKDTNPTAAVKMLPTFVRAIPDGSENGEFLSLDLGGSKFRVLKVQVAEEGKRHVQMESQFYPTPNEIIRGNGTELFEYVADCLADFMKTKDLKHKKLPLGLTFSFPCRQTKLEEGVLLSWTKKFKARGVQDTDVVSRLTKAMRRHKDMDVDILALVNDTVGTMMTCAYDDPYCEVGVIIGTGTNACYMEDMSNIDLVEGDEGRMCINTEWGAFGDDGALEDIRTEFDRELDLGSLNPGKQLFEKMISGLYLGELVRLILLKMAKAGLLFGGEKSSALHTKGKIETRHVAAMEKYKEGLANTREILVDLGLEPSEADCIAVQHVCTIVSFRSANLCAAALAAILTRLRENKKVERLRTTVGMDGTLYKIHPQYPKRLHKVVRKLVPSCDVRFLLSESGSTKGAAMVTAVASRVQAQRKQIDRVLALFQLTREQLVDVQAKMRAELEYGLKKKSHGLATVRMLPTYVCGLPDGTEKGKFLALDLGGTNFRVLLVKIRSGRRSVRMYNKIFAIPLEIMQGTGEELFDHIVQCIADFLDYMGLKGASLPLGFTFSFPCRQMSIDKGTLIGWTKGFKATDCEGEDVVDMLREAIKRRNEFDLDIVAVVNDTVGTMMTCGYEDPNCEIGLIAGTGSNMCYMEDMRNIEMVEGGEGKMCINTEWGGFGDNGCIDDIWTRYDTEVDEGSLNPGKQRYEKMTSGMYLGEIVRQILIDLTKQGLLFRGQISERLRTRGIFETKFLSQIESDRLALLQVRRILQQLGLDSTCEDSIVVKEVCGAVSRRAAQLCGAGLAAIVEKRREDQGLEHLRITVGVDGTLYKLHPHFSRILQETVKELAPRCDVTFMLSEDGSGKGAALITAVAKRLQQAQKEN
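Assay system – recombinant HKDC1 (HK5) hexokinase enzyme, produced in-house · Input – HKDC1 at 5 µg/mL · Reagent – glucose plus 1 mM ATP as hexokinase substrates · Timing – 90 min reaction incubation at room temperature, dark · Measured by – G6PDH/diaphorase-coupled fluorescence, 1 mM NADP, 100 µM resazurin, 525/613 nm · Benchmarks – DMSO-enzyme wells negative, buffer-substituted wells positive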
Diaphorase act – counter-screen for diaphorase-based assays: diaphorase activators and chemical reducers; Diaphorase/resazurin coupled assay, resorufin fluorescence, 16 min; stronger effect = higher value; 1 = vehicle wells, 0 = NADH-free wells; activation factor at 20 µM; 0.005% of 190,000 active; AID 1229;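 active = diaphorase activity raised at least twofold by the compound at 20 µM; inactive = activation factor below 2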
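Test system: Clostridium kluyveri diaphorase, purified enzyme. Buffer or medium: 50 mM HEPES pH 7.4 buffer plus MgCl2 and Tween 20. Also added: 0.114 mM NADH and 0.1 mM resazurin, final amounts. Dosing: compound 20 µM once, DMSO 1%. Schedule: 16 min enzyme reaction, ambient temperature. Detection: fluorescence of resorufin, 544 nm excitation, 590 nm emission.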
G6PDH CS – L. mesenteroides G6PDH inhibition counter-screen. AID 1020. inhibition, % at 5 µM. 0.12% of 200,000 active. Purified L. mesenteroides G6PDH, diaphorase/resazurin coupled fluorescence, 45 min; in the data active = inhibition above about 50%
* = called active by the depositor; x = not tested or not shown.

SMILES	Diaph inh CS	Arbovirus anti	HKDC1 inhibitor	Diaphorase act	G6PDH CS
CCN1c2ccccc2N(C)C1(C)c1ccccc1 (stereo not drawn)	59*	-1	24	0.4	-5
CN(C)C(=O)COC(=O)c1ccccc1Nc1ccc(SC(F)F)cc1	12	33*	-3	0.9	-27
O=c1c2oc3ccccc3c2[nH]c(=S)n1-c1ccccc1	66*	-8	11	0.3	-35
CSc1ccccc1NC(=O)COC(=O)c1cnc(C)cn1	x	x	-4	x	x
O=C(CN1CCN(C(=O)c2cccc(S(=O)(=O)N3CCCC3)c2)CC1)Nc1cccc(F)c1	x	x	0	x	x
COc1ccccc1C(=O)NCC1CCN(c2ccc(S(=O)(=O)N3CCOCC3)cc2)CC1	3	45*	2	1	2
COc1ccc(O)c(N)c1	62*	-13	x	0.4	42
CCOc1ccc2nc(NC(=O)C3=NN(c4ccccc4)C(=O)CC3)sc2c1	14	52*	-2	0.9	3
Cc1ccc(-n2cccc2/C=C2\C(=N)N3N=C(C(C)C)SC3=NC2=O)cc1	30	32*	6	0.7	-6
CCOc1ccccc1C1NC(=O)c2ccccc2N1 (stereo not drawn)	x	x	-2	x	x
Cc1c(C(=O)NC2CCC(C)CC2)oc2ccccc12 (stereo not drawn)	x	x	-3	x	x
S=C(Nc1ccc(Cl)cc1)Nc1cccc2cnccc12	51*	12	7	0.5	33
O=C(COc1ccc2ccccc2c1)NNC(=O)C(=O)Nc1ccccc1	x	x	6	x	x
CC(C)Sc1nsc2nc(=O)c(/C=C3\C=Nc4ccccc43)c(N)n12	17	34*	2	0.8	1
Oc1ccc(C=NN=C2c3ccccc3-c3ccccc32)c(O)c1	x	x	6	x	x
COc1ccccc1CNc1ccc(N2CCCCC2)cc1	65*	-7	-9	0.3	-14
COc1ccc(C(=O)NCCOc2cccc(OC)c2)cc1	68*	-8	-9	0.3	11
Cc1cc(C)c2c(=O)[nH]c(SCC(=O)c3ccc(C)c(C)c3)nc2n1	-9	35*	-1	1.1	3
COc1ccccc1/C=C/C(=O)Nc1ccc(S(=O)(=O)Nc2cc(C)nc(C)n2)cc1	x	x	-1	x	x
O=C(CNCc1cccs1)NC12CC3CC(CC(C3)C1)C2	0	-4	-6	1	8
CCCCCCCCCCCCCCCC[n+]1ccc(/C=N/O)cc1	-103	-41	-14	2*	-11
COC(=O)c1cc(S(=O)(=O)N2CCOCC2)c(Cl)cc1N1CCOCC1	3	3	-6	1	-2
CC1=CC(=Nc2c(C)n(C)n(-c3ccccc3)c2=O)C=C(C)C1=O	70*	2	6	0.3	2
COc1ccc2[nH]c(=O)c(CN(C3CCCCC3)C(c3nnnn3Cc3ccco3)C(C)C)cc2c1 (stereo not drawn)	28	8	37*	0.7	-2
CC(=O)n1cc([C@H]2C=C(C(=O)N3CCN(Cc4ccc5c(c4)OCO5)CC3)O[C@@H](OCCCCO)C2)c2ccccc21	56*	-14	3	0.4	18
SMILES	Diaph inh CS	Arbovirus anti	HKDC1 inhibitor	Diaphorase act	G6PDH CS
CN(C)Cc1cc(C(C)(C)C)c(O)c(C(C)(C)C)c1	36	8	5	0.6	3
C/C(=N\NC(=O)C12CCC(C)(C(=O)O1)C2(C)C)c1ccccc1O (stereo not drawn)	x	x	-16	x	x
N#Cc1c(SCC(=O)Nc2nc3ccccc3s2)sc2c(O)cc(=O)[nH]c12	x	x	28	x	x
Cc1cc(=O)oc2c(CN(C)Cc3ccccc3)c(O)ccc12	10	-2	-4	0.9	0
Cc1cnc(N=Nc2ccccc2)[nH]1	x	x	-7	x	x
N#C/C(=C\c1cc2ccccc2nc1N1CCCCC1)C(N)=O	14	35*	19	0.9	8
COc1ccc(C(=O)NCC(C)(C)SCc2c(C)cc(C)cc2C)cc1	1	46*	-2	1	5
Cc1cccc(C)c1Nc1nnc(SC/C(O)=C(\C#N)c2nc3ccccc3[nH]2)s1	28	30*	6	0.7	-1
Nc1[nH]nc2ncc3cc4ccccc4nc3c12	55*	1	13	0.5	27
CCC(NC(=O)Cc1c(C)c2c(cc(C)c3c(C)c(C)oc32)oc1=O)C(=O)O (stereo not drawn)	x	x	4	x	x
C=CCn1c(SCC(=O)N(C(C)CC)C2CCS(=O)(=O)C2)nc2ccccc2c1=O (stereo not drawn)	x	x	-10	x	x
CN=c1scc(C)n1/N=C/c1ccc(O)c(O)c1O	76*	9	17	0.2	41
Cc1oc(-c2ccccc2Cl)nc1CSCC(=O)N1CCCC1	2	33*	-3	1	3
Cc1ccc2nc(NC(=O)C3=NN(c4ccccc4)C(=O)CC3)sc2c1	18	60*	-14	0.8	-51
O=C1C=CC(=O)C(CNc2ccc(C(=O)OCc3ccccc3)cc2)=C1	x	x	47*	x	x
Cc1ccc(-c2ccc(CCC(=O)O)n2Cc2ccco2)cc1	9	12	3	0.9	6
Cc1ccc(C(c2nnnn2Cc2ccccc2)N2CCN(Cc3ccccc3)CC2)cc1 (stereo not drawn)	79*	8	3	0.2	8
COc1cc2c(cc1OC)C(c1ccccc1)N(S(C)(=O)=O)CC2 (stereo not drawn)	82*	-1	-11	0.2	2
CC(C)c1nn2c(N)c(/C=C3\C=Nc4ccccc43)c(=O)nc2s1	x	x	5	x	x
COc1cccc(/C=C2/CCC(CN(C)C)C2=O)c1 (stereo not drawn)	x	x	17	x	x
CCC(CC)c1nn2c(N)c(/C=C3\C=Nc4ccccc43)c(=O)nc2s1	x	x	1	x	x
COc1ccc2ccccc2c1C1CC(=O)N2CN(C)CSC2=C1C#N (stereo not drawn)	52*	-1	10	0.5	21
COc1ccc(/C=C2\SC(N)=NC2=O)cc1Br	x	x	4	x	x
CC(C)Cc1csc(NC(=O)c2ccc(F)cc2)c1C(=O)O	8	48*	0	0.9	16
Cc1ccc(C)c(N(CC(=O)N/N=C/c2ccc(-c3ccc([N+](=O)[O-])cc3)o2)S(=O)(=O)c2ccccc2)c1	15	8	6	0.9	2
O=C(O)c1cc(-c2ccco2)nc2ccc(Br)cc12	65*	30	30	0.3	-4
Cc1ccc2cccc(OC(=O)/C=C\c3ccccc3)c2n1	26	-3	0	0.7	51*
CN1c2ccccc2N(C)C1(C)c1ccccc1	22	10	22	0.8	10
C=CCn1c(C)c(C(C)=O)c(N2CCCC2)nc1=S	56*	8	3	0.4	4

From PubChem BioAssay
